How the values were obtained:
[1] = tested on: Rattus norvegicus; experiment: Ulcerogenic activity in fasted albino rat assessed as ulcer index at 100 mg/kg po administered qd for 3 days measured on day 4; type: toxicity, organism-based; set-up: dose 100 mg/kg, route oral; conditions: in vivo, 72 h
Procedure, shortened: (§1)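 Albino rats of both sexes (120–150 g), five per group, fasted 20 h, then dosed orally in 1% Tween (test agents 100 mg/kg, celecoxib and diclofenac sodium 50 mg/kg). Feeding cycle: 2 h fast, 2 h feed, 20 h fast, repeated with doses on days 2 and 3. Ulcers scored 0–4. Ulcer index = %incidence/10 + mean ulcer number + mean severity.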

[2] = tested on: Rattus norvegicus; experiment: Antiinflammatory activity in po dosed albino rat assessed as inhibition of carrageenan-induced paw edema administered 1 hr prior to carrageenan-challenge relative to diclophenac; type: functional
[3] = tested on: Rattus norvegicus; experiment: Antiinflammatory activity in po dosed albino rat assessed as inhibition of carrageenan-induced paw edema administered 1 hr prior to carrageenan-challenge measured after 3 hrs; type: functional, organism-based
Procedure, shortened: (§2)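 Carrageenan rat paw oedema (albino rats of both sexes, 120–150 g), oral dosing in Tween 80 suspension 1 h before 50 µl 1% carrageenan sub-plantar injection. Inhibition read at 3 h over a three-dose series (50, 100, 200 mg/kg for test agents; 20, 50, 100 mg/kg for diclofenac sodium). IC50 given in mg/kg and µmol/kg.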

[4] = tested on: Rattus norvegicus; experiment: Antiinflammatory activity in albino rat assessed as inhibition of carrageenan-induced paw edema at 100 mg/kg, po administered 1 hr prior to carrageenan-challenge measured after 3 hrs; type: functional
Procedure, shortened: (§3)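 Adult albino rats of both sexes (120–150 g), pre-hydrated with 3 ml water by gavage, five per group. Test agents suspended in distilled water with a few drops of Tween 80, given orally 1 h before sub-plantar injection of 50 µl 1% carrageenan into the right hind paw. Dial-gauge paw thickness taken at 0.5, 1, 2 and 3 h, with the left paw as reference. % inhibition = (Wc−Wt)/Wc × 100 against saline/Tween 80 controls.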

[5] = tested on: Rattus norvegicus; experiment: Antiinflammatory activity in albino rat assessed as inhibition of carrageenan-induced paw edema at 50 mg/kg, po administered 1 hr prior to carrageenan-challenge measured after 3 hrs; type: functional; procedure, shortened: as §3
[6] = tested on: Rattus norvegicus; experiment: Antiinflammatory activity in albino rat assessed as inhibition of carrageenan-induced paw edema at 100 mg/kg, po administered 1 hr prior to carrageenan-challenge measured after 0.5 hrs; type: functional; procedure, shortened: as §3
[7] = tested on: Rattus norvegicus; experiment: Antiinflammatory activity in albino rat assessed as inhibition of carrageenan-induced paw edema at 100 mg/kg, po administered 1 hr prior to carrageenan-challenge measured after 2 hrs; type: functional; procedure, shortened: as §3
[8] = species on record: Ovis aries; experiment: Selectivity ratio of IC50 for ovine COX2 to ovine COX1
Procedure, shortened: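 Ovine COX-1 and COX-2 inhibition measured with a commercial COX inhibitor screening kit following the Gierse et al. method. Selectivity expressed as the ratio IC50(COX-2)/IC50(COX-1).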

[9] = tested on: Rattus norvegicus; experiment: Antiinflammatory activity in albino rat assessed as inhibition of carrageenan-induced paw edema at 100 mg/kg, po administered 1 hr prior to carrageenan-challenge measured after 1 hr; type: functional; procedure, shortened: as §3
[10] = tested on: Rattus norvegicus; experiment: Antiinflammatory activity in albino rat assessed as inhibition of carrageenan-induced paw edema at 200 mg/kg, po administered 1 hr prior to carrageenan-challenge measured after 3 hrs; type: functional; procedure, shortened: as §2
[11] = tested on: Rattus norvegicus; experiment: Antiinflammatory activity in albino rat assessed as inhibition of carrageenan-induced paw edema at 50 mg/kg, po administered 1 hr prior to carrageenan-challenge measured after 2 hrs; type: functional; procedure, shortened: as §3
[12] = tested on: Rattus norvegicus; experiment: Antiinflammatory activity in albino rat assessed as inhibition of carrageenan-induced paw edema at 50 mg/kg, po administered 1 hr prior to carrageenan-challenge measured after 0.5 hrs; type: functional; procedure, shortened: as §3
[13] = tested on: Rattus norvegicus; experiment: Antiinflammatory activity in albino rat assessed as inhibition of carrageenan-induced paw edema at 20 mg/kg, po administered 1 hr prior to carrageenan-challenge measured after 3 hrs; type: functional; procedure, shortened: as §2
[14] = tested on: Rattus norvegicus; experiment: Antiinflammatory activity in albino rat assessed as inhibition of carrageenan-induced paw edema at 50 mg/kg, po administered 1 hr prior to carrageenan-challenge measured after 1 hr; type: functional; procedure, shortened: as §3
[15] = tested on: Rattus norvegicus; experiment: Ulcerogenic activity in fasted albino rat assessed as ulcer index at 50 mg/kg po administered qd for 3 days measured on day 4; type: toxicity, organism-based; set-up: dose 50 mg/kg, route oral; conditions: in vivo, 72 h; procedure, shortened: as §1

SMILES	UI [1]	inhibition (INH) [2]	IC50 [3]	inhibition in vivo at 100 mg/kg [4]	inhibition in vivo at 50 mg/kg [5]	inhibition in vivo at 100 mg/kg [6]	inhibition in vivo at 100 mg/kg [7]	Ratio IC50 [8]	inhibition in vivo at 100 mg/kg [9]	inhibition in vivo at 200 mg/kg [10]	inhibition in vivo at 50 mg/kg [11]	inhibition in vivo at 50 mg/kg [12]	inhibition in vivo at 20 mg/kg [13]	inhibition in vivo at 50 mg/kg [14]	UI [15]
N#Cc1c(Nc2ccc(O)cc2)nc(SCC(=O)Nn2c(COc3ccc(Cl)cc3Cl)nc3ccccc3c2=O)nc1-c1ccc(O)cc1	14.22	>90%	88.27 mg/kg	86.8%	56.1%	80.8%	86.8%	7.3	86.4%	91.2%	–	–	–	–	–
N#Cc1c(Cl)nc(SCC(=O)Nn2c(COc3ccc(Cl)cc3Cl)nc3ccccc3c2=O)nc1-c1ccccc1	–	–	–	68.4%	–	53.9%	66.7%	–	60%	–	–	–	–	–	–
Cn1c(SCC(=O)Nn2c(COc3ccc(Cl)cc3Cl)nc3ccccc3c2=O)nc(-c2ccccc2)c(C#N)c1=O	–	–	–	59.6%	–	51.9%	59.6%	–	54.5%	–	–	–	–	–	–
O=C(CSc1nc(-c2ccc(O)cc2)c(C(=O)O)c(=O)[nH]1)Nn1c(COc2ccc(Cl)cc2Cl)nc2ccccc2c1=O	–	–	–	38.6%	–	32.7%	38.6%	–	36.4%	–	–	–	–	–	–
N#Cc1c(-c2ccc(O)cc2)nc(SCC(=O)Nn2c(COc3ccc(Cl)cc3Cl)nc3ccccc3c2=O)[nH]c1=O	–	–	–	68.4%	–	61.5%	68.4%	–	63.6%	–	–	–	–	–	–
N#Cc1c(Nc2ccc(Cl)cc2)nc(SCC(=O)Nn2c(COc3ccc(Cl)cc3Cl)nc3ccccc3c2=O)nc1-c1ccc(Cl)cc1	–	–	–	64.9%	–	46.1%	61.4%	–	54.5%	–	–	–	–	–	–
N#Cc1c(-c2ccc(Cl)cc2)nc(SCC(=O)Nn2c(COc3ccc(Cl)cc3Cl)nc3ccccc3c2=O)n(Cc2ccccc2)c1=O	11.3	–	–	77.2%	–	61.5%	77.2%	–	72.7%	–	–	–	–	–	–
N#Cc1c(-c2ccccc2)nc(SCC(=O)Nn2c(COc3ccc(Cl)cc3Cl)nc3ccccc3c2=O)[nH]c1=O	14.4	>90%	86.74 mg/kg	86%	68.4%	80.8%	86%	20.6	81.8%	91.2%	–	–	–	–	–
O=C(CSc1nc(-c2ccc(Cl)cc2)c(C(=O)O)c(=O)[nH]1)Nn1c(COc2ccc(Cl)cc2Cl)nc2ccccc2c1=O	–	–	–	61.4%	–	51.9%	61.4%	–	58.2%	–	–	–	–	–	–
N#Cc1c(Nc2ccc(Cl)cc2)nc(SCC(=O)Nn2c(COc3ccc(Cl)cc3Cl)nc3ccccc3c2=O)nc1-c1ccc(O)cc1	12.08	–	–	79%	–	65.4%	77.2%	–	72.7%	–	–	–	–	–	–
Cn1c(SCC(=O)Nn2c(COc3ccc(Cl)cc3Cl)nc3ccccc3c2=O)nc(-c2ccc(O)cc2)c(C#N)c1=O	11.22	>90%	82.89 mg/kg	86%	70.4%	76.9%	86%	0.62	80%	97.8%	–	–	–	–	–
N#Cc1c(Nc2ccccc2)nc(SCC(=O)Nn2c(COc3ccc(Cl)cc3Cl)nc3ccccc3c2=O)nc1-c1ccccc1	13.26	–	–	78.1%	–	71.2%	78.1%	–	77.3%	–	–	–	–	–	–
O=C([O-])Cc1ccccc1Nc1c(Cl)cccc1Cl.[Na+] [DICLOFENAC SODIUM]	–	–	45.01 mg/kg	91.2%	87.3%	–	–	–	–	–	87.7%	76.9%	42.2%	83.6%	17.02
Cc1ccc(-c2cc(C(F)(F)F)nn2-c2ccc(S(N)(=O)=O)cc2)cc1 [CELECOXIB]	–	–	–	–	–	–	–	0.02	–	–	–	–	–	–	12.51
N#Cc1c(Nc2ccc(O)cc2)nc(SCC(=O)Nn2c(COc3ccc(Cl)cc3Cl)nc3ccccc3c2=O)nc1-c1ccc(Cl)cc1	14.43	>90%	83.36 mg/kg	91.2%	61.4%	71.2%	91.2%	0.4	90.9%	96.5%	–	–	–	–	–
N#Cc1c(Nc2ccc(O)cc2)nc(SCC(=O)Nn2c(COc3ccc(Cl)cc3Cl)nc3ccccc3c2=O)nc1-c1ccccc1	–	–	–	59.6%	–	61.5%	59.6%	–	72.7%	–	–	–	–	–	–
N#Cc1c(Cl)nc(SCC(=O)Nn2c(COc3ccc(Cl)cc3Cl)nc3ccccc3c2=O)nc1-c1ccc(Cl)cc1	–	–	–	68.4%	–	61.5%	68.4%	–	63.6%	–	–	–	–	–	–
O=C(CSc1nc(-c2ccccc2)c(C(=O)O)c(=O)[nH]1)Nn1c(COc2ccc(Cl)cc2Cl)nc2ccccc2c1=O	–	–	–	64.9%	–	61.5%	68.4%	–	69.1%	–	–	–	–	–	–
N#Cc1c(Nc2ccc(Cl)cc2)nc(SCC(=O)Nn2c(COc3ccc(Cl)cc3Cl)nc3ccccc3c2=O)nc1-c1ccccc1	–	–	–	59.6%	–	51.9%	57.9%	–	54.5%	–	–	–	–	–	–
N#Cc1c(-c2ccc(O)cc2)nc(SCC(=O)Nn2c(COc3ccc(Cl)cc3Cl)nc3ccccc3c2=O)n(Cc2ccccc2)c1=O	–	–	–	61.4%	–	51.9%	56.1%	–	54.5%	–	–	–	–	–	–
N#Cc1c(Nc2ccccc2)nc(SCC(=O)Nn2c(COc3ccc(Cl)cc3Cl)nc3ccccc3c2=O)nc1-c1ccc(Cl)cc1	–	–	–	56.1%	–	36.5%	50.9%	–	43.6%	–	–	–	–	–	–
N#Cc1c(-c2ccccc2)nc(SCC(=O)Nn2c(COc3ccc(Cl)cc3Cl)nc3ccccc3c2=O)n(Cc2ccccc2)c1=O	10.9	–	–	79%	–	76%	79%	–	77.3%	–	–	–	–	–	–
N#Cc1c(Cl)nc(SCC(=O)Nn2c(COc3ccc(Cl)cc3Cl)nc3ccccc3c2=O)nc1-c1ccc(O)cc1	–	–	–	73.7%	–	67.3%	73.7%	–	72.7%	–	–	–	–	–	–
N#Cc1c(Nc2ccccc2)nc(SCC(=O)Nn2c(COc3ccc(Cl)cc3Cl)nc3ccccc3c2=O)nc1-c1ccc(O)cc1	11.38	>90%	81.31 mg/kg	91.2%	77.2%	90.4%	91.2%	0.44	90.9%	96.5%	–	–	–	–	–
N#Cc1c(-c2ccc(Cl)cc2)nc(SCC(=O)Nn2c(COc3ccc(Cl)cc3Cl)nc3ccccc3c2=O)[nH]c1=O	–	–	–	64.9%	–	61.5%	64.9%	–	63.6%	–	–	–	–	–	–
Cn1c(SCC(=O)Nn2c(COc3ccc(Cl)cc3Cl)nc3ccccc3c2=O)nc(-c2ccc(Cl)cc2)c(C#N)c1=O	–	–	–	73.7%	–	80.8%	73.7%	–	76.4%	–	–	–	–	–	–

From ChEMBL document CHEMBL2034933, “New quinazolinone-pyrimidine hybrids: synthesis, anti-inflammatory, and ulcerogenicity studies” (Eur J Med Chem, 2012)
